Data reported in ChEMBL document CHEMBL1156059, “Thienopyrimidine-based P2Y12 platelet aggregation inhibitors” (Bioorg Med Chem Lett, 2009).

Columns and labels:
[1] = Antiplatelet aggregatory activity in human platelet rich plasma assessed as inhibition of ADP-induced platelet aggregation; format: functional
How it was run: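 Human PRP was obtained by centrifuging whole blood at 200g for 15 min at room temperature, then adjusted to 300,000 platelets/µL with autologous platelet-poor plasma (2380g spin). Stirred PRP was mixed with compound, and aggregation was started with 20 µM ADP. Aggregation was read as the increase in light transmittance on a microplate spectrophotometer. Each concentration was run in duplicate.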

Homo sapiens = species on record: Homo sapiens; test: Ratio of Ki for human recombinant P2Y12 in presence of HSA and AGP to Ki for human recombinant P2Y12
How it was run: (§1)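 Same 33P 2-MeSADP filtration binding on recombinant human P2Y12 CHO membranes (1 or 0.3 µg/well), room temperature, 1 h. Membranes were prepared with 5X HSA (1.75%) and 5X AGP (0.075%). Compounds were run as a seven-point threefold series from 10 µM, in triplicate. Fold shift is the Ki with added protein divided by the Ki without protein.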

P2Y purinoceptor 12 [2] = biological target: T1, P2Y purinoceptor 12 (Homo sapiens, UniProt Q9H244); test: Binding affinity to human recombinant P2Y12 receptor expressed in CHO cell membrane in presence of HSA and human AGP; format: cell membranes; how it was run: as §1
T1 sequence (Q9H244 whole entry): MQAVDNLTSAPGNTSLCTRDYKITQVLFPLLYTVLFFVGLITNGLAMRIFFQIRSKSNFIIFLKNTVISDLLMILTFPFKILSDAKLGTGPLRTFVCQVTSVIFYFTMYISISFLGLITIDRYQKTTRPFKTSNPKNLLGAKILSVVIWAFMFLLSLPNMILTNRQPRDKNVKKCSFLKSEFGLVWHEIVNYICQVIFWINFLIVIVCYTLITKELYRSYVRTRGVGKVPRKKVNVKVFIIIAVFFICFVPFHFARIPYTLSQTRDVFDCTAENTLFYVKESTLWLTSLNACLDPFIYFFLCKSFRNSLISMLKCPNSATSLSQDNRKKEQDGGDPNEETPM

P2Y purinoceptor 12 [3] = biological target: T1, P2Y purinoceptor 12; test: Binding affinity to human recombinant P2Y12 receptor expressed on CHO cell membrane; format: cell membranes
How it was run: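 Competition binding against 33P 2-MeSADP (added as a 1 nM solution) on membranes from CHO cells transfected with recombinant human P2Y12. Membranes were used at 10, 1 or 0.3 µg/well depending on method. Buffer contained 0.02% BSA, ascorbic acid and protease inhibitors. Cold 2-MeSADP (1.5 µM solution) served as control. Compounds were run as a seven-point threefold series from 10 µM, in triplicate. Plates were incubated 1 h at room temperature, then GF/B filtered and scintillation counted.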

Compound | IC50 [1] [µM] | Ratio Ki (Homo sapiens) | Ki (P2Y purinoceptor 12 [2]) [µM] | Ki (P2Y purinoceptor 12 [3]) [µM]
CCc1cc2c(N3CCN(C(=O)c4ccc(-c5ccccc5)cc4)CC3)ncnc2s1 | 7 |  |  | 0.029
CCc1cc2c(N3CCN(C(=O)COc4cccc(OC)c4)CC3)nc(NC(=O)NCCC(=O)O)nc2s1 | 39 | 2.3 | 0.447 | 0.191
CCc1cc2c(N3CCN(C(=O)c4ccc(-c5ccccc5)cc4)CC3)nc(N3C[C@@H](O)C[C@H]3C(=O)O)nc2s1 | 4 | 6 | 0.031 | 0.005
CCc1cc2c(N3CCN(C(=O)c4ccc(-c5ccccc5)cc4)CC3)nc(N3CCC(N)CC3)nc2s1 | 40 | 1.3 | 0.325 | 0.24
CCc1cc2c(N3CCN(C(=O)Oc4cccc5ccccc45)CC3)ncnc2s1 | 1.25 |  |  | 0.13
CCc1cc2c(N3CCN(C(=O)c4ccc(-c5ccccc5)cc4)CC3)nc(NCCCO)nc2s1 | 56 | 5.6 | 0.441 | 0.078
CCc1cc2c(N3CCN(C(=O)CC(F)(F)F)CC3)nc(NC(=O)NCCC(=O)O)nc2s1 | 18 | 1 | 0.172 | 0.177
CCc1cc2c(N3CCN(C(=O)CCCCOc4ccccc4)CC3)ncnc2s1 | 4 |  |  | 
CCc1cc2c(N3CCN(C(=O)c4ccc(-c5ccccc5)cc4)CC3)nc(N3CCN(C(=O)C(F)(F)F)CC3)nc2s1 | > 100 | 2 | 1.81 | 0.839
CCc1cc2c(N3CCN(C(=O)c4ccc(-c5ccccc5)cc4)CC3)nc(N3CCCC(C(N)=O)C3)nc2s1 (stereo not drawn) | 73 | 6.5 | 0.203 | 0.031
CCc1cc2c(N3CCN(C(=O)C(F)(F)F)CC3)ncnc2s1 | 18 |  |  | 
CCc1cc2c(N3CCN(C(=O)c4ccc(-c5ccccc5)cc4)CC3)nc(NC(=O)NCCC(=O)O)nc2s1 | 5 | 3.3 | 0.01 | 
CCc1cc2c(N3CCN(C(=O)c4ccc(-c5ccccc5)cn4)CC3)nc(NC(=O)NCCC(=O)O)nc2s1 | 42 | 4.3 | 0.161 | 0.037
CCc1cc2c(N3CCN(C(=O)Cc4ccccc4)CC3)ncnc2s1 | 28 |  |  | 0.66
CCc1cc2c(N3CCN(C(=O)c4ccc(-c5ccccc5)cc4)CC3)nc(NCCC(=O)O)nc2s1 | 57 | 15 | 0.122 | 

Next, values leading:

IC50 [1] [µM] | Ratio Ki (Homo sapiens) | Ki (P2Y purinoceptor 12 [2]) [µM] | Ki (P2Y purinoceptor 12 [3]) [µM] | Compound
4 | 1.3 | 0.046 | 0.036 | CCc1cc2c(N3CCN(C(=O)C(C)C)CC3)nc(NC(=O)NCCC(=O)O)nc2s1
37 | 7 | 0.241 | 0.035 | CCc1cc2c(N3CCN(C(=O)c4ccc(-c5ccccc5)cc4)CC3)nc(N3CCC(O)C3)nc2s1 (stereo not drawn)
16 | 1.2 | 0.367 | 0.295 | CCC(=O)N1CCN(c2nc(NC(=O)NCCC(=O)O)nc3sc(CC)cc23)CC1
34 | 2 | 0.14 | 0.068 | CCc1cc2c(N3CCN(C(=O)Cc4ccc(F)c(F)c4)CC3)nc(NC(=O)NCCC(=O)O)nc2s1
 |  |  | 4.4 | CCc1cc2c(N3CCN(C(=O)c4ccccc4)CC3)ncnc2s1
3 | 5 | 0.021 | 0.004 | CCc1cc2c(N3CCN(C(=O)c4ccc(-c5ccccc5)cc4)CC3)nc(N3[C@@H](C(N)=O)CC[C@H]3C(N)=O)nc2s1
21 | 4.4 | 0.163 | 0.037 | CCc1cc2c(N3CCN(C(=O)c4ccc(-c5ccccc5)cc4)CC3)nc(NCCO)nc2s1
8 |  |  | 2.1 | CCc1cc2c(N3CCN(C(=O)CC(C)C)CC3)ncnc2s1
28 |  |  | 2.99 | CCc1cc2c(N3CCN(C(=O)CC(F)(F)F)CC3)ncnc2s1
16 | 1 | 0.231 | 0.223 | CCc1cc2c(N3CCN(C(=O)Cc4ccccc4)CC3)nc(NC(=O)NCCC(=O)O)nc2s1
86 | 3.7 | 0.783 | 0.213 | CCc1cc2c(N3CCN(C(=O)CCOc4ccccc4)CC3)nc(NC(=O)NCCC(=O)O)nc2s1
30 | 11 | 0.297 | 0.027 | CCc1cc2c(N3CCN(C(=O)c4ccc(-c5ccccc5)cc4)CC3)nc(N3CC(O)C3)nc2s1
11 | 4 | 0.075 | 0.019 | CCc1cc2c(N3CCN(C(=O)c4ccc(-c5ccccc5)cc4)CC3)nc(NC[C@@H](O)CO)nc2s1
45 | 1 | 0.397 | 0.41 | CCc1cc2c(N3CCN(C(=O)c4ccc(-c5ccccc5)cc4)CC3)nc(N3CCNCC3)nc2s1
25 | 1.1 | 0.593 | 0.539 | CCc1cc2c(N3CCN(C(=O)COc4ccccc4)CC3)nc(NC(=O)NCCC(=O)O)nc2s1
38 | 0.8 | 0.38 | 0.46 | CCc1cc2c(N3CCN(C(C)=O)CC3)nc(NC(=O)NCCC(=O)O)nc2s1
